Drawing on ChEMBL document CHEMBL4513216, “Probing the Open Global Health Chemical Diversity Library for Multistage-Active Starting Points for Next-Generation Antimalarials” (ACS Infect Dis, 2020), this text covers cytotoxicity for 97 molecules.

This data set in a line: Toxicity liver stage against HepG2, at 10uM. It is filed as cell-based. On the set-up: test concentration 10 uM, cell line HepG2-A16-CD81EGFP. Conditions: human, HepG2-A16-CD81EGFP cells; read-out: INHIBITION
In a few lines:
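Uninfected HepG2-A16-CD81EGFP cells, 3 × 10^3 per well, 1536-well, plated on prespotted compound at 10 μM final, parasite-free screening media added to match infected plates; puromycin 10 μM positive, DMSO 0.5% negative; run in parallel with 48 h PbLuc assay at 37 °C, 5% CO2; viability by CellTiter-Glo luminescence, normalized to controls.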
Turning to `Cc1n[nH]c(C)c1CC(=O)NCc1ccccc1Cl`, the cytotoxicity at 10 µM was 9.87%.

For the molecule `CCNC(=O)COc1cc(CC)c2c(C)nn(-c3ccc(C)cc3)c2n1`, the cytotoxicity at 10 µM came to 0.409%.

On to `CC(C)CCN1C(=O)c2ccc(C(=O)NCCc3c[nH]cn3)cc2C1=O`, for which the cytotoxicity at 10 µM was -12.5%.

As for `COCCCNC(=O)Cc1cc(-c2ccc3c(c2)OCO3)on1`, the cytotoxicity at 10 µM was determined as 57.7%.

Take `N#Cc1ccc(OC2CCN(C(=O)Cc3cccs3)CC2)nc1`: the cytotoxicity at 10 µM turned out to be 1.96%.

In the case of `CCS(=O)(=O)NCc1nc(C)cc(N2CCOCC2)n1`, the cytotoxicity at 10 µM is -0.978%.

As for `O=C([C@@H]1COC[C@H]2CN(CC3CCCC3)C[C@H]21)N1CCOCC1`, the cytotoxicity at 10 µM was 14.9%.

`CC(=O)NCC(=O)N1Cc2cc(C#N)ccc2C1c1cnco1` (configuration not stated): the cytotoxicity at 10 µM was determined as 1.06%.

Turning to `O=S(=O)(c1cccnc1)N1C[C@@H]2COC[C@]2(COCC2CC2)C1`, the cytotoxicity at 10 µM was determined as 4.83%.

Take `Cc1ccc(CN2Cc3c(cnn3C)C(COCC3CC3)C2)s1` (configuration not stated): the cytotoxicity at 10 µM came out at 3.91%.

For `COc1ccc(N2CCCC3(C2)CN(c2nncs2)CCO3)cc1` (configuration not stated), the cytotoxicity at 10 µM came to 4.17%.

For `CCc1nn(-c2cc(Oc3cc(C)ccc3C)nc(C)n2)c(N)c1C#N`, the cytotoxicity at 10 µM was determined as 58.4%.

As for `Cn1c(N)c2c(=O)n(C)c(-c3ccc(Cl)cc3Cl)cc2c(C#N)c1=O`, the cytotoxicity at 10 µM was -5.43%.

As to `Cc1nnsc1C(=O)N1CCC(c2nc3ccccc3[nH]2)CC1`, the cytotoxicity at 10 µM was 2.5%.

Consider `CCCn1c(NCCc2ccccc2)nc2c(C)nn(C)c2c1=O`, for which the cytotoxicity at 10 µM is 66.4%.

In the case of `O=C1CNc2ncnc(Nc3cnn(Cc4ccc(F)cc4)c3)c2N1`, the cytotoxicity at 10 µM came out at 6.85%.

In the case of `CN(C)c1cc(C2CCCN(C(=O)c3noc4c3CCCC4)C2)ccn1` (configuration not stated), the cytotoxicity at 10 µM was -12.3%.

`NCCC(=O)N1CCC2(CC1)CN(C(=O)Cc1ccc(Cl)cc1)CCO2`: the cytotoxicity at 10 µM was 2.24%.

As to `CC(C)c1cc(NC(=O)CNC2CCc3ncnn3C2)on1` (configuration not stated), the cytotoxicity at 10 µM was 4.44%.

On to `O=C(c1cnc2n1CCCC2)N1CCCC1`, for which the cytotoxicity at 10 µM was -10.6%.

For the molecule `O=c1n(CCNc2cccc3ccccc23)nc2ccccn12`, the cytotoxicity at 10 µM turned out to be 0.392%.

In the case of `O=S(=O)(N1CCC(n2cccc2)CC1)N1CCCC1c1ccco1` (configuration not stated), the cytotoxicity at 10 µM stood at 12.7%.

Turning to `CCc1noc(C(C)N2CCN(Cc3noc(C4CC4)n3)CC2)n1` (configuration not stated), the cytotoxicity at 10 µM is -2.13%.

Consider `CN(c1ncc(S(N)(=O)=O)s1)C1CCc2ccccc2C1` (configuration not stated), for which the cytotoxicity at 10 µM is 11.1%.

On to `CC(C)Oc1ncccc1CNC(=O)N1CCOCC1`, for which the cytotoxicity at 10 µM is -40.6%.

Regarding `N#Cc1ncn(CCS(=O)(=O)c2ccccc2)n1`, the cytotoxicity at 10 µM is 1.18%.

Consider `CC(C)(C)c1cnc(CN2CCC(CN3CCOCC3)CC2)o1`, for which the cytotoxicity at 10 µM was found to be 3.63%.

`CC(C)(C)OC(=O)NCCc1csc(N2CCCC2)n1`: the cytotoxicity at 10 µM is 24.9%.

On to `Cc1ccsc1C(=O)NC1CCN(c2cnn(C)c2)C1=O` (configuration not stated), for which the cytotoxicity at 10 µM was -7.11%.

Take `CC(C)C(O)C1(CNC(=O)Nc2ccc(CN3CCOC3=O)cc2)CC1` (configuration not stated): the cytotoxicity at 10 µM is -5.09%.

On to `O=C(Nc1ccnc(OC2CCOC2)c1)c1ccccc1Cl` (configuration not stated), for which the cytotoxicity at 10 µM was 8.5%.

For the molecule `COCCNC(=O)Nc1cccc2c1CCN(S(C)(=O)=O)C2`, the cytotoxicity at 10 µM came to 7.37%.

Take `CCc1nccn1C1CCCN(C(=O)c2ccnc(N(C)C)c2)C1` (configuration not stated): the cytotoxicity at 10 µM came to 0.795%.

`N#CCCCOc1cccnc1NC(=O)Cc1ccccc1F`: the cytotoxicity at 10 µM was -2.27%.

As to `Cc1cc(SC(C)(C)C)ccc1NC(C)C(=O)NC(N)=O` (configuration not stated), the cytotoxicity at 10 µM was -5.36%.

Regarding `CC1CN(C)CCN1C(=O)c1ccc(-n2cnnc2)cc1` (configuration not stated), the cytotoxicity at 10 µM is 2.84%.

As for `CC(C)(C)OC(=O)NC(C)(C(N)=O)c1cccc(Cl)c1` (configuration not stated), the cytotoxicity at 10 µM was found to be 18.3%.

For `Cc1nc(C)c(C(=O)N2CCN(CCOc3ccccc3C)CC2)o1`, the cytotoxicity at 10 µM was 1.72%.

`CC(NCC(=O)Nc1ccc(N2CCCCCC2)cc1)c1cccs1` (configuration not stated): the cytotoxicity at 10 µM is 1.8%.

On to `CC(=O)NC1CCCN(Cc2ccc(-n3ccnc3)cc2)C1` (configuration not stated), for which the cytotoxicity at 10 µM is -57.4%.

Turning to `CNC(=O)c1ncn2c1CN(CCC(C)C)S(=O)(=O)c1ccccc1-2`, the cytotoxicity at 10 µM was -78.8%.

As to `CCc1ncnc2c1CCN(C(=O)c1cccn1C)CC2`, the cytotoxicity at 10 µM was -73.5%.

For `O=C(c1ccncn1)N1C[C@H]2CCC[C@@]2(COCC2CCOCC2)C1`, the cytotoxicity at 10 µM is -79.2%.

In the case of `CCNc1nc2c(s1)C(=O)CN(C(=O)NCc1ccccc1)C2`, the cytotoxicity at 10 µM is 59.1%.

As for `CN(Cc1ccncc1)CC1CCCN(CCc2ccc(Cl)cc2)C1` (configuration not stated), the cytotoxicity at 10 µM was determined as 1.06%.

For `CN(C)c1cnn(CC(=O)N2CCN(Cc3cccs3)CC2)c(=O)c1`, the cytotoxicity at 10 µM is 1.72%.

In the case of `CS(=O)(=O)NCC(=O)N[C@H]1CN(CC2CC2)C[C@@H]1c1ccccc1`, the cytotoxicity at 10 µM was -0.29%.

As for `Cc1ccc2[nH]c(CNC(=O)C3CC4(CCNCC4)CN3C)nc2c1C` (configuration not stated), the cytotoxicity at 10 µM was -9.66%.

For the molecule `CCc1nc(CCn2ccnc2-c2nccn2C)no1`, the cytotoxicity at 10 µM was -50.2%.

In the case of `COc1cccc(C(=O)N2CCN(C(=O)CCCc3cn[nH]c3)CC2)c1`, the cytotoxicity at 10 µM was -1.3%.

Take `COCCc1noc(C2CCCN(c3nc(N)nc4c3CCCC4)C2)n1` (configuration not stated): the cytotoxicity at 10 µM is 48.1%.

For the molecule `CC(=O)N[C@@H]1CN(c2nc(CO)cs2)C[C@H]1c1ccc(C)o1`, the cytotoxicity at 10 µM is -47%.

As for `Cc1cccn2c(CNC(C)CCc3ccc(O)cc3)cnc12` (configuration not stated), the cytotoxicity at 10 µM was 1.95%.

Take `CN(C)Cc1csc(-c2nccn2Cc2ccsc2)c1`: the cytotoxicity at 10 µM was -2.47%.

`CCN1CC(C(=O)NCc2nn(CC)c3ccccc23)CCC1=O` (configuration not stated): the cytotoxicity at 10 µM was -5.83%.

On to `O=C(CO)N1CCCC(N2CCN(c3ccccc3F)CC2)C1` (configuration not stated), for which the cytotoxicity at 10 µM is -49.1%.

Turning to `COc1cccc(N2CCN(C(C(=O)O)c3ccc(OC)nc3)CC2)c1` (configuration not stated), the cytotoxicity at 10 µM stood at 14.5%.

As to `CCc1nc(NCCc2c(C)nn(CC)c2C)c2cnn(C)c2n1`, the cytotoxicity at 10 µM turned out to be 9.33%.

On to `CCn1cc(CN2CCC(N3CCC(O)CC3)CC2)cc1C#N`, for which the cytotoxicity at 10 µM was found to be 0.371%.

With `N[C@H]1CCCN(S(=O)(=O)c2ccc(C(=O)NCC(F)F)cc2)C1`, the cytotoxicity at 10 µM was -0.566%.

Turning to `CCN(CCn1c(=O)oc2ccccc21)CC1CCOCC1`, the cytotoxicity at 10 µM is -8.73%.

On to `Cc1cc(N2CCC(NC(C)Cc3ccsc3)CC2)nc(N)n1` (configuration not stated), for which the cytotoxicity at 10 µM stood at 2.22%.

Consider `Cc1cccnc1CC(C)Nc1nc(N)nc2c1CCNC2` (configuration not stated), for which the cytotoxicity at 10 µM came out at 2.09%.

Turning to `Cc1nnsc1C(=O)NCc1cccnc1N1CCCC(O)C1` (configuration not stated), the cytotoxicity at 10 µM was 1.91%.

With `NC1CCN(C2CCN(c3ccc(-c4ccco4)cc3)CC2)CC1`, the cytotoxicity at 10 µM was determined as 1.03%.

For `Cc1ccc(Sc2ccc(CN3CCC4(CC3)NCCNC4=O)o2)cc1`, the cytotoxicity at 10 µM is -6.71%.

`COc1ccccc1OC1CN(C(=O)c2ccccc2C(C)=O)C1`: the cytotoxicity at 10 µM was 7.6%.

As for `CCCN(CCOC)C(=O)c1cc(Cn2c(C)nc3ccccc32)[nH]n1`, the cytotoxicity at 10 µM amounted to 21.8%.

On to `Cc1ccnc(NCc2cn3nc(C)sc3n2)n1`, for which the cytotoxicity at 10 µM is -0.449%.

For the molecule `Cc1ccnc(NCCSc2nccn2C)n1`, the cytotoxicity at 10 µM is -42%.

Consider `Cc1cc(N2CCCN(C(=O)Cc3ccc(O)c(Cl)c3)CC2)ccn1`, for which the cytotoxicity at 10 µM is -17.3%.

Consider `c1cnc2c(C3CCN(Cc4ccsc4)CC3)n[nH]c2n1`, for which the cytotoxicity at 10 µM was found to be 1.34%.

As to `COc1ncc(C2(O)CCN(Cc3ccccc3O)CC2)c(OC)n1`, the cytotoxicity at 10 µM came to 2.33%.

Regarding `CN(Cc1noc(C(C)(C)C)n1)C1CCCN(c2cccnn2)C1` (configuration not stated), the cytotoxicity at 10 µM was -7.96%.

On to `CCN(CC1CCOC1)C(=O)c1ccc(N2CCOCC2)c(F)c1` (configuration not stated), for which the cytotoxicity at 10 µM is -2.45%.

Turning to `Cc1ccnc(NC(=O)c2[nH]nc(C(C)C)c2Br)c1`, the cytotoxicity at 10 µM was found to be 12.9%.

Turning to `Clc1ccc(OCCCN2CCOC(Cn3cncn3)C2)cc1` (configuration not stated), the cytotoxicity at 10 µM is -10%.

Consider `O=C(NCCNc1cnccn1)N1CCN(Cc2cccnc2)CC1`, for which the cytotoxicity at 10 µM was 4.07%.

With `Cc1noc(C(C)C)c1C(=O)NCCCN1CCCC1`, the cytotoxicity at 10 µM is -13.5%.

For `CCC(=O)N1CCC2(CC1)COCCN2Cc1ccc(F)cc1`, the cytotoxicity at 10 µM is -76.5%.

`Cc1ccc(CN2CCCC3(COCCN(Cc4c[nH]nn4)C3)C2)s1` (configuration not stated): the cytotoxicity at 10 µM is -1.31%.

Consider `COCC1CN(C(=O)Cc2ccccn2)Cc2ncnn2C1` (configuration not stated), for which the cytotoxicity at 10 µM is -2.47%.

In the case of `CCN1CCC2(C1)CN(S(=O)(=O)c1cn(C)cn1)C2`, the cytotoxicity at 10 µM is -109%.

With `c1ccc(-c2ncc3c(n2)C2(CCN(CC4CC4)C2)COC3)cc1` (configuration not stated), the cytotoxicity at 10 µM was 0.975%.

For the molecule `O=C([C@H]1CCCO1)N1CCCC2(COCCN(c3ccccc3)C2)C1` (some centres not stated), the cytotoxicity at 10 µM was determined as 13.9%.

`CC(C)NC(=O)C1(CC2CC(c3ccc(F)cc3)=NO2)CCNCC1` (configuration not stated): the cytotoxicity at 10 µM was -8.54%.

`Cn1cnc2c1C(COCC1CCOCC1)CN(C(=O)c1ccco1)C2` (configuration not stated): the cytotoxicity at 10 µM is -75.5%.

For the molecule `COc1c(CNCc2ccc(C(=O)N3CCCC3)cc2)c(C)nn1C`, the cytotoxicity at 10 µM is -3.23%.

Turning to `Cc1cccc(CN2C[C@@H]3COC[C@]3(CNC(=O)C3CCC3)C2)c1`, the cytotoxicity at 10 µM was -112%.

As for `CNC(=O)COC1COC2(CCN(c3ccc(C#N)cc3)CC2)C1` (configuration not stated), the cytotoxicity at 10 µM is -75.7%.

In the case of `CN(C)C1CCC2(CCN(Cc3nccn3C)CC2)c2ccccc21` (configuration not stated), the cytotoxicity at 10 µM was determined as 5.64%.

As to `CCCS(=O)(=O)N1C[C@@H]2CN(Cc3cnn(C)c3)CCO[C@@H]2C1`, the cytotoxicity at 10 µM is 0.835%.

Consider `CN(C)c1ncnc2c1CCN(CC1CCOCC1)CC2`, for which the cytotoxicity at 10 µM is -69.6%.

Regarding `Cc1ccc(C(=O)N2Cc3c(CN4CCCCC4)nn(C)c3C2)cc1C`, the cytotoxicity at 10 µM is -2.81%.

For the molecule `CCS(=O)(=O)N1CCC2(CC1)CC(COC)N(c1ncccn1)C2` (configuration not stated), the cytotoxicity at 10 µM was determined as 5.57%.

In the case of `COCCN1C[C@@H]2CC[C@H]1CN(C(=O)c1ccc(Cl)cc1)C2`, the cytotoxicity at 10 µM is -8.03%.

In the case of `O=C(NC1CCC1)[C@H]1C[C@H]2CN(CC3CC3)C[C@@H]1O2`, the cytotoxicity at 10 µM was 7.55%.
